Active and inactive are the calls of the source. The rule behind the calls is not given here.

Assay [1] has as its system Rattus norvegicus. As to the kind of experiment: Induction of turning toward intact side in OFA rat model with 6-OH-DA-induced unilateral degeneration of nigrostriatal tract at 1 mg/kg, ip. The assay is classed as functional, organism-based. Details: dose 1 mg/kg.
Assay [2] concerns Rattus norvegicus. The experiment in a line: Induction of stereotypy in OFA rat at 30 mg/kg, ip measured every 30 mins for 2 hrs followed by every 60 mins for 7 hrs. The assay is classed as functional, organism-based. On the set-up: dose 30 mg/kg. The method, boiled down:
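Male OFA rats (180-250 g), each in its own cylinder with a wire-netting floor, acclimatized 30 min, then dosed. Observed every 30 min for 2 h, then every 60 min up to 7 h total. Six rats per dose. Sniffing, licking and biting scored with the Costall et al. system and summed as total activity per rat over 0-7 h.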

In assay [3] the test system is Rattus norvegicus. As to the kind of experiment: Inhibition of serum prolactin in sc dosed rat after 4 hrs by RIA. The assay is classed as functional. The essentials: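 Serum prolactin measured by RIA 4 h after sc dosing, expressed as NIH-RP. ED50 calculated from dose-response relationships.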
Assay [4] deals with Rattus norvegicus. As to the kind of experiment: Inhibition of ovum implantation in sc dosed inseminated rat. In kind it is functional. The essentials:
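Inseminated rats dosed sc. ED value for inhibition of ovum implantation.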

The test system of assay [5] is Rattus norvegicus. As to the kind of experiment: Induction of stereotypy in OFA rat at 10 mg/kg, sc measured every 30 mins for 2 hrs followed by every 60 mins for 7 hrs. The assay is classed as functional, organism-based. Details: dose 10 mg/kg. The method, boiled down:
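Male OFA rats (180-250 g), housed singly in cylinders with wire-netting floor, acclimatized 30 min before dosing. Behaviour observed every 30 min for 2 h, then every 60 min up to 7 h total. Stereotypy (sniffing, licking, biting) scored on Costall et al. scale; total score per rat over 0-7 h. Six rats per dose.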

Turning to `CN1C[C@@H](CC#N)C[C@@H]2c3cccc4[nH]cc(c34)C[C@H]21` [DELERGOTRILE], the outcome in the assay with Rattus norvegicus [1] and with Rattus norvegicus [2] was Active. In addition, the ED50 in the assay with Rattus norvegicus [3] was 0.06 mg/kg; in the assay with Rattus norvegicus [4], 3 mg/kg.
Consider `CN1C[C@@H](CC#N)C[C@H]2c3cccc4[nH]cc(c34)C[C@H]21`, for which the outcome in the assay with Rattus norvegicus [1] and in the assay on Rattus norvegicus [2] was Active.
For `CN1CCc2cccc3c2[C@H]1Cc1ccc(O)c(O)c1-3`, in the assay with Rattus norvegicus [5], the outcome was Active.
With `CN1C[C@H](CC#N)C[C@@H]2c3cccc4[nH]cc(c34)C[C@H]21`, in the assay with Rattus norvegicus [1], the outcome was Active. The ED50 with Rattus norvegicus [3] was found to be 0.06 mg/kg; in the assay on Rattus norvegicus [4], 1 mg/kg.
For `CN1C[C@H](CSc2ccccn2)C=C2c3cccc4[nH]cc(c34)C[C@H]21` [TIOMERGINE] the same measures were “Active”, 1.47 mg/kg and 11.5 mg/kg.
In the case of `CN1C[C@H](CC#N)C[C@@H]2c3cccc4[nH]c(Cl)c(c34)C[C@H]21` [LERGOTRILE], the result in the assay on Rattus norvegicus [1] and with Rattus norvegicus [2] was Active. Besides, the ED50 in the assay on Rattus norvegicus [3] was 0.08 mg/kg; with Rattus norvegicus [4], 2 mg/kg.
In the case of `CC(C)C[C@H]1C(=O)N2CCC[C@H]2[C@]2(O)O[C@](NC(=O)[C@@H]3C=C4c5cccc6[nH]c(Br)c(c56)C[C@H]4N(C)C3)(C(C)C)C(=O)N12` [BROMOCRIPTINE], the result in the assay on Rattus norvegicus [2] was Active. Further, the ED50 with Rattus norvegicus [3] came out at 0.007 mg/kg; in the assay on Rattus norvegicus [4], 0.75 mg/kg.

Source of the values: ChEMBL document CHEMBL3271990, “Ergot alkaloids. New ergolines as selective dopaminergic stimulants” (1978).
